ABHD4 inh: ABHD4 (mouse) inhibition, primary FP screen. Q8VD66. purified mABHD4, FP-Rh probe fluorescence polarization. inhibition, % at 8.92 µM. 370,000 tested, 0.54% active. AID 720543;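 active = inhibition exceeding the mean over every tested compound plus 3 SD, cut at about 30% in these data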;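 note: 0% = plate median of compound wells and 100% = S159A mutant with DMSO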
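Assay system: Wild-type mouse ABHD4 protein | Medium: HEPES pH 7.0 buffer, 150 mM NaCl, 0.01% Pluronic F-127 | Incubation: Enzyme–compound pre-incubation 45 min, then probe 60 min, both 25 °C | Technique: Fluorescence polarization with parallel and perpendicular emission, 525/598 nm | Evaluation: % inhibition of FP-Rh probe binding versus controls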
TDP2 inh: TDP2 (human) inhibition, absorbance primary screen; O95551; recombinant TDP2, T5PNP hydrolysis, p-nitrophenol absorbance 415 nm; inhibition, % at 12.8 µM; 370,000 tested, 0.34% active;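 active = inhibition above the mean of all tested compounds plus 3 SD, set per campaign, cut at about 25% in these data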;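 note: 0% = DMSO with enzyme and 100% = buffer with substrate but no TDP2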
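Test system: Human TDP2 enzyme | Reagent: 5 mM T5PNP | Compound dosing: 12.8 µM single point, 1% DMSO | Incubation: Enzyme reaction with compound for 2 h at 37 °C | Technique: p-Nitrophenol epi absorbance | Read-out: % inhibition relative to enzyme-containing and enzyme-free wells | Benchmarks: High control without enzyme, low control DMSO plus TDP2 | Replicates: Singlicate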
HTRA1 inhibitor: blocks human HTRA1 serine peptidase | recombinant HTRA1, FP-rhodamine activity-based probe, fluorescence polarization | inhibition, % at 5.96 µM | 340,000 tested, 0.5% active | AID 504803; in the data active = inhibition above about 36%;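 note: 0% = enzyme with DMSO and 100% = wells lacking enzyme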
SIAE inh: human SIAE inhibition, primary screen. Q9HAT2. 370,000 tested, 0.69% active. SIAE FP-Rh probe binding, fluorescence polarization. inhibition, % at 9.66 µM;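 active = inhibition above a cutoff: mean of compounds within the control limits plus 3 SD of those, cut at about 17% in these data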;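 note: 0% = plate median of compound wells and 100% = probe without SIAE protein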
PAD4 FP inh: inhibitors of human PAD4; AID 485272; 330,000 tested, 0.41% active; recombinant PAD4, RCA probe fluorescence polarization; inhibition, % at 6.36 µM;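 active = percent inhibition above a cutoff equal to the mean of all tested compounds plus 3 SD, cut at about 15% in these data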;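 note: 0% = PAD4 with RCA probe and DMSO and 100% = probe without PAD4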
Target sequence (Q9UM07 whole entry, looked up): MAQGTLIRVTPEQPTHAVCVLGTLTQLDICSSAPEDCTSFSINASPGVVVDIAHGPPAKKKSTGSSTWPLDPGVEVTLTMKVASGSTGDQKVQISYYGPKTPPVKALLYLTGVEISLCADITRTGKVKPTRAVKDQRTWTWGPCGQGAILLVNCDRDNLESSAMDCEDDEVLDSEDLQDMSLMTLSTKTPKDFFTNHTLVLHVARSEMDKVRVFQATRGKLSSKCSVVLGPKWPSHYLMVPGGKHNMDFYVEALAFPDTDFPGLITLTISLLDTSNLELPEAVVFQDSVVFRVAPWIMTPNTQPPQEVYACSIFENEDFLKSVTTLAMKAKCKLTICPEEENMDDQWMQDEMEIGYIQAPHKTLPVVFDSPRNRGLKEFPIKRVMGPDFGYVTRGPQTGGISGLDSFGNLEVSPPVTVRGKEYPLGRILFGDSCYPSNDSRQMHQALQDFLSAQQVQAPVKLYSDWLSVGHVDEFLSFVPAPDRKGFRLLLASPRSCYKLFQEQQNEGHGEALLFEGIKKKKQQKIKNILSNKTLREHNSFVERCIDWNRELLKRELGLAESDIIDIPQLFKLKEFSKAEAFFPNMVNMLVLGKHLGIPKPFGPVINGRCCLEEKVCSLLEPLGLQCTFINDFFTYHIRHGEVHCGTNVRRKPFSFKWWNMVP
TCR CD3 inh: blocks the human TCR-CD3 interaction; TAMRA-labeled TCR probe fluorescence, biochemical; inhibition, % at 9.4 µM; 360,000 tested, 0.37% active; AID 651800; in the data active = inhibition above about 19%;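 note: recombinant mutant TCR 2C K166C tagged with TAMRA read by polarization; 0% = receptor in buffer alone and 100% = receptor with positive control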
PAD4 confirm: confirmation of human PAD4 inhibitors. shares compounds with PAD4 FP inh. recombinant PAD4, RCA probe fluorescence polarization. inhibition, % at 6.36 µM. 1,200 tested, 28% active. AID 488796;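 active = mean inhibition across replicates above the hit cutoff set by the earlier primary screen, cut at about 15% in these data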;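 note: inhibitors block active-site labeling by the probe so polarization falls; 0% = PAD4 with probe and DMSO and 100% = probe without PAD4 enzyme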
Starred values were filed as active, the others as inactive; . = no result given. An excerpt weighted towards active compounds, which were near 2% of everything screened.

SMILES | ABHD4 inh | TDP2 inh | HTRA1 inhibitor | SIAE inh | PAD4 FP inh | TCR CD3 inh | PAD4 confirm
NC(=O)CC(NC(=O)c1ccccc1)c1ccc(N2CCN(c3ccccc3)CC2)c([N+](=O)[O-])c1 (centres undefined) | -3 | -8 | 12 | -6 | -4 | -2 | .
Cc1csc(NC(=O)CSc2ncnc3c2cnn3-c2ccccc2Cl)n1 | . | . | -6 | . | 15* | . | 8
O=C(Nc1ccc(Cl)c(Cl)c1)C1CCN(c2nnc(-n3cccc3)s2)CC1 | -42 | -2 | . | -12 | . | . | .
C#CCNC(=O)C[C@H]1C[C@@]2(C(=O)OC)C(=C[C@H](COCc3ccccc3)O[C@@H]2C)N(Cc2ccc(Cl)cc2Cl)C1=O | -9 | 1 | . | -1 | . | . | .
COc1ccc(NC(=S)N2CCCC2)c(OC)c1 | -3 | 8 | -1 | 4 | -2 | 10 | .
COc1cc(/C=N/NC(=O)c2ccc(-c3ccccc3)cc2)cc(OC)c1OC | 1 | 8 | -17 | 2 | 0 | 3 | .
CCOC(=O)c1cc(C)sc1NC(=O)CSc1nnnn1C | -5 | -18 | -3 | -2 | 2 | -6 | .
O=[N+]([O-])c1ccc(Nc2nc(N/N=C/c3cccc(F)c3)nc(N3CCCC3)n2)cc1 | 5 | -21 | -47 | -25 | -1 | 1 | .
COc1cccc(/C=C2/CN(C)CC3=C2OC(N)=C(C#N)C3c2cccc(OC)c2)c1 (centres undefined) | -6 | -4 | -7 | -3 | 61* | 8 | 13
N=C(N)SCP(=O)(c1ccccc1)c1ccccc1 | 6 | -6 | -5 | -2 | 17* | -4 | 15*
CN1CCc2cc(O)c(O)cc2C(c2ccccc2)C1 (centres undefined) | 7 | 2 | 4 | 6 | -1 | 7 | .
NC(=O)c1ccc(NC(=O)CSC(=O)c2ccccc2)cc1 | -2 | -1 | 12 | -5 | 17* | 4 | 8
Cc1ccc(P(=O)(CSC(=N)N)c2ccc(C)cc2)cc1 | 0 | 0 | -5 | 1 | 24* | 7 | 18*
CCCC(=O)N(Cc1cc(=O)[nH]c2ccccc12)c1ccccc1C | 3 | 3 | -8 | -5 | 15* | -2 | 17*
Cn1c(/C(C#N)=C/c2ccc(-c3ccc(S(N)(=O)=O)cc3)o2)nc2ccccc21 | -15 | -10 | 2 | -11 | 28* | -5 | 21*
CN(C)CCCNc1cn[nH]c(=O)c1Cl | -8 | 7 | 3 | 6 | 60* | 6 | 3
COCCCNC(=O)C(C#N)c1nc2ccccc2nc1N1CCCC1 (centres undefined) | 2 | 6 | 3 | -4 | -8 | 1 | .
Cn1c(SCC(=O)N/N=C/C=C/c2ccco2)nc2ccccc21 | 6 | 3 | 6 | 11 | 52* | 17 | 2
COc1cc2c(=O)n(CCC(=O)NCC3CCCO3)c(=O)n(CC(=O)Nc3ccc(C)c(C)c3)c2cc1OC (centres undefined) | -6 | -10 | -4 | -2 | 2 | -1 | .
Cc1cc([N+](=O)[O-])nn1CCCC(=O)Nc1ccc2c(c1)OCO2 | 8 | -4 | 0 | 1 | 15* | -7 | 0
CC(C)c1ccc(N2C(=O)CSC23C(=O)N2CCCc4cccc3c42)cc1 (centres undefined) | 7 | 7 | -2 | -8 | 15* | -7 | 20*
O=C(c1ccc(Cl)c(S(=O)(=O)N2CCOCC2)c1)N1CCCC1 | -2 | -16 | 1 | 10 | 16* | -6 | 1
CC(=O)N(Cc1cc(=O)[nH]c2ccccc12)c1cccc(C)c1 | -5 | -11 | -12 | -9 | 53* | 3 | 44*
CC(=O)Oc1ccc(CN2C(=O)C(CCc3ccccc3)ON=C2c2cnccn2)cc1 (centres undefined) | 3 | 6 | . | -6 | . | -8 | .
Cc1ccc2sc(C)[n+](CCCS(=O)(=O)[O-])c2c1 | -3 | 0 | 4 | -6 | 17* | 2 | -2
SMILES | ABHD4 inh | TDP2 inh | HTRA1 inhibitor | SIAE inh | PAD4 FP inh | TCR CD3 inh | PAD4 confirm
O=C(Nc1nc(-c2ccc(S(=O)(=O)N3CCOCC3)cc2)cs1)c1ccccc1 | -24 | 10 | -34 | -36 | 15* | 1 | 19*
O=C(N/N=C/c1cc(Br)cc(Br)c1O)c1cccc(S(=O)(=O)N2CCOCC2)c1 | 7 | -3 | 8 | 6 | 1 | 9 | .
C/C(=N\NC(=O)CNC(=O)c1ccco1)c1ccc(Br)cc1 | 2 | 13 | -2 | 8 | -2 | 7 | .
O=C(Nc1ccccc1)Nc1nc(-c2ccc(Cl)cc2)cs1 | 0 | 3 | -2 | 2 | -2 | -4 | .
O=C(NCC1CC1)c1ccc2nc([C@@H]3O[C@H](CO)[C@H](O)[C@H](O)[C@H]3O)[nH]c2c1 | -7 | 10 | . | 1 | . | 0 | .
O=c1c2cc(F)ccc2sn1-c1ccccc1 | 20 | 4 | -1 | 9 | 41* | 8 | 36*
COc1ccc(NC(=O)COC(=O)CO/N=C(\C)c2ccc3c(c2)OCO3)cc1S(N)(=O)=O | -24 | 11 | -3 | 2 | 4 | 4 | .
O=C(OCn1ncc(Br)c(Br)c1=O)c1ccccc1Cl | . | . | -9 | . | 34* | . | 32*
Nc1c(C(=O)NC2CC2)sc2nc3c(c(-c4ccco4)c12)CC/C3=C/c1ccco1 | . | . | 54* | . | -13 | . | .
COc1cc2ccccc2cc1C(=O)NC1CCC(C)CC1 (centres undefined) | 5 | 6 | -28 | 0 | 16* | -3 | 4
Cc1sc(NC(=O)c2ccccc2)c(C(c2ccc(Cl)cc2)N2CCN(CCO)CC2)c1C (centres undefined) | 3 | -7 | -23 | 3 | 17* | -1 | -1
Cc1ccc(C2=Nc3ccccc3SC(c3cccc([N+](=O)[O-])c3)C2)cc1 (centres undefined) | 5 | -9 | -16 | 5 | 18* | -3 | -6
CC1=CC(C)(C)Nc2ccccc21 | 6 | -13 | -2 | 4 | -3 | -3 | .
Cn1ncc2nc[nH]c(=O)c21 | 2 | -1 | 3 | -5 | 19* | 1 | 6
Nc1cc(=O)[nH]c(SCC(=O)Nc2ccc(N3CCCCC3)cc2)n1 | 5 | -4 | 10 | 6 | 1 | -3 | .
O=C(CCNS(=O)(=O)c1cccc(C(F)(F)F)c1)NCc1ccco1 | 1 | 5 | 2 | 0 | 27* | 2 | -1
COC(=O)c1cccc(NC(=O)CSc2nc(O)c(-c3ccccc3)c(=O)[nH]2)c1 | -1 | 1 | 0 | 3 | 18* | 10 | 20*
COc1ccccc1NC(=O)CCCCCN1C(=O)c2cccc([N+](=O)[O-])c2C1=O | 1 | 4 | -1 | -2 | 0 | 3 | .
CCC1=NNc2cccc3c(OC)ccc1c23 | . | . | . | . | 37* | . | .
O=C(NNC(=O)c1ccccc1Cl)c1cccs1 | 4 | 4 | 6 | 10 | -2 | -5 | .
COCc1cn([C@H]2C[C@@H]3O[C@H](CO)CC[C@@H]3O[C@@H]2CCc2ccc(-c3ccc(OC)cc3)cc2)nn1 | 2 | -2 | . | 1 | . | . | .

Compound activity as filed in PubChem BioAssay.
